Screens from PubChem BioAssay.
LMPTP block: blocks human LMPTP phosphatase. P24666. recombinant LMPTP-A, OMFP fluorogenic substrate, fluorescence intensity. inhibition, % at 20 µM. hit rate 0.22% among 360,000. AID 651560;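 active means compounds that cut the enzyme signal by at least half of the control window in the single-dose screen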
Target sequence (P24666 whole entry, looked up): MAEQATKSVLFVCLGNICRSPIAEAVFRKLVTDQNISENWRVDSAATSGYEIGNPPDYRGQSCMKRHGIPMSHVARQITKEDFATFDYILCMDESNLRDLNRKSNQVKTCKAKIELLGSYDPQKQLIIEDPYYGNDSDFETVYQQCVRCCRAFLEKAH
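Material: LMPTP-A; amount: 0.625 nM enzyme; doses: single 20 µM dose; times: reaction 50 min, room temperature, dark; technique: fluorescence intensity of OMFP turnover product; benchmarks: no-enzyme and uninhibited controls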
Scp-1 inhibitor: blocks human Scp-1 phosphatase activity; Recombinant Scp1, phosphopeptide, malachite green phosphate absorbance; Q9GZU7; hit rate 0.88% among 340,000; inhibition, % at 20 µM;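 active means inhibition above about 50% at 20 µM, limit read from the data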
Target sequence (Q9GZU7 76-261 limits assumed): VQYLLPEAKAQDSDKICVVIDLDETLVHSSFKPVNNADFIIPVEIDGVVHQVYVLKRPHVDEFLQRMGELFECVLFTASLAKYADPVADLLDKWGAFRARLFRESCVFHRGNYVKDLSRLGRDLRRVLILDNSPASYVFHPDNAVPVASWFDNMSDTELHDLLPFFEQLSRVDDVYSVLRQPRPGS
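Test system – truncated SCP-1 phosphatase (76-261aa) · Reagent – Phosphorylated 17-residue peptide substrate · Incubation – 45 min room-temperature reaction, 5 min colour, 30 min stabiliser · Detection – colorimetric phosphate reagent with accelerator and stabiliser, absorbance at 630 nm · Measure – % inhibition at 20 µM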
SUMO1-SIM PPI: alters human SUMO1 binding to SIM partners. P63165. SUMO1 binding to a labelled peptide, TR-FRET, 1 h. inhibition, % at 20 µM. hit rate 0.33% among 360,000; in the data active means inhibition above about 37%
Target sequence (P63165 whole entry, looked up): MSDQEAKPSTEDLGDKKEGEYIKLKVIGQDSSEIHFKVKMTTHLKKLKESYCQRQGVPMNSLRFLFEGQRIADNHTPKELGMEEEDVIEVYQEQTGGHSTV
NadD block: blocks S. aureus nicotinate mononucleotide adenylyltransferase. inhibition, % at 20 µM. purified NadD enzyme, colorimetric absorbance read-out. hit rate 0.78% among 360,000; in the data active means inhibition above about 26%
STEP inh: blocks human striatal-enriched tyrosine phosphatase. P54829. recombinant STEP, OMFP fluorogenic substrate, fluorescence. inhibition, % at 20 µM. hit rate 0.25% among 360,000. AID 588621;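 active means inhibition at 20 µM, scaled per plate between control wells, above about 37%, limit read from the data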
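System: isolated STEP enzyme; schedule: 20 min enzyme reaction at room temperature, protected from light; medium: Bis-Tris buffer pH 6.0, 2.5 mM DTT, 0.005% Tween 20; signal: fluorescence, 480/540 nm; dosing: single compound dose of 20 µM, 1% DMSO final; also added: OMFP substrate, 25 µM final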
DNMT1 inh: blocks human DNA methyltransferase DNMT1; P26358; DNMT1 molecular beacon, Hinp1I cleavage, fluorescence; inhibition (reported as % activation of signal), % at 10 µM; hit rate 0.83% among 360,000; AID 588458; in the data active means inhibition above about 50%
STEP inh conf: STEP (human) phosphatase inhibition, single concentration confirmation; shares compounds with STEP inh; recombinant STEP, OMFP fluorogenic substrate, fluorescence; inhibition, % at 20 µM; hit rate 32% among 520; AID 623866; call rule not given here
Of the large screens only hits and unclear results are named; the others gave an inactive call (follow-up assays come after a bar, where shown). Most compounds without a hit are left out; they make up all but 2.3% or so of the library.

COc1ccc(/C=N\NC(=S)SCN2C(=O)C3CCC(C)(C2=O)C3(C)C)cc1 (configuration not stated)	none
Cn1c(=O)[nH]c(=O)c2c1nc(SCCN1CCCCC1)n2CCCc1ccccc1	STEP inh 80 | STEP inh conf 46
Cc1n[nH]c(=O)nc1NCc1ccc(Cl)cc1	STEP inh 39 | STEP inh conf inactive
Cc1ccc(Cn2c(SCC(=O)Nc3cc(C)on3)nc3ccccc3c2=O)cc1	STEP inh 41 | STEP inh conf inactive
CCN1CCN(C(=S)c2ccc(Br)cc2)CC1	STEP inh 88 | STEP inh conf 45
Cc1cccc2sc(NC(=O)C3CCCO3)nc12 (configuration not stated)	none
COc1ccc(N2CCN(c3nc4c(C)cccn4c(=O)c3C=C(C#N)C#N)CC2)cc1	STEP inh 63 | STEP inh conf inactive
O=C1CCCN1CCCNC(=S)Nc1ccc(F)cc1	STEP inh 43 | STEP inh conf inactive
O=C(NC1=NCCS1)C1CCN(S(=O)(=O)c2ccc(Cl)cc2)CC1	none
Cc1nn2c(CN(C(=O)COc3ccccc3)c3ccccc3)nnc2c2ccccc12	STEP inh 122 | STEP inh conf inactive
COc1ccc(NS(=O)(=O)c2cn(C)cn2)c(OC)c1	none
S=C1NC2=C(CCCC2=C2SCCS2)C(c2ccccc2)N1 (configuration not stated)	STEP inh 70 | STEP inh conf 60
CC(C)N(C)CCOC(=O)c1ccccc1Br	STEP inh 78 | STEP inh conf inactive
Cc1ccc(NS(=O)(=O)c2ccc(C)c(NC(=O)c3ccc(S(=O)(=O)N4CCCCCC4)cc3)c2)c(C)c1	none (no result: Scp-1 inhibitor)
COc1cccc(-c2nc(-c3ccc(NC(=O)c4cccnc4)cc3)no2)c1	none
CCCCC(=O)Nc1ccc2c(c1)nc(CCN1CCOCC1)n2C	STEP inh 46 | STEP inh conf inactive
Cc1ccc2c(N)c(C)ccc2c1	none
O=C(CS(=O)(=O)c1ccc(Cl)cc1)Nc1nccs1	none (no result: Scp-1 inhibitor)
O=C(/C=C/c1ccc([N+](=O)[O-])cc1)c1ccco1	none
CN1CCN(C(=S)c2ccc([N+](=O)[O-])cc2)CC1	STEP inh 80 | STEP inh conf inactive
O=C(CN(C(=O)CCC(=O)Nc1nccs1)C1CCCC1)NCc1ccc2c(c1)OCO2	none
N=c1c(S(=O)(=O)c2ccccc2)cc2c(=O)n3ccccc3nc2n1C1CCCC1	none
COc1ccc(C(=O)Oc2ccc(/C=N/NC(=O)c3ccccc3OC)cc2[N+](=O)[O-])cc1	none
CCCOc1ccc(C2C(C(=O)c3ccco3)=C(O)C(=O)N2CCCn2ccnc2)cc1OC (configuration not stated)	none (no result: Scp-1 inhibitor)
NC(=Nc1c([N+](=O)[O-])cnc2ccccc12)N1CCOCC1	none (no result: Scp-1 inhibitor)
O=C(CSS(=O)(=O)O)N1CCN(C(=O)c2ccoc2)CC1	STEP inh 77 | STEP inh conf inactive
O=C(N/N=C/c1ccc(OC(=O)c2cccc(F)c2)cc1)c1cccnc1	LMPTP block 57, STEP inh 98 | STEP inh conf inactive
Cc1ccc(C(=O)N/C(=C\c2ccccc2)C(=O)OCc2ccccc2)cc1	STEP inh 60 | STEP inh conf inactive
COC(=O)c1cc(=O)nc(NN=Cc2ccc(OC)cc2)s1	none (no result: Scp-1 inhibitor)
COc1ccccc1Nc1nnc(SCC(=O)N2CCCC2=O)s1	none
O=C1CC(=O)Nc2cc(S(=O)(=O)NCc3cccs3)ccc2N1	STEP inh 74 | STEP inh conf inactive
CC(C)CNC(=O)C1C2C=CC(C2)C1C(=O)O (configuration not stated)	none
CCNc1nc(NC(N)=S)nc(NC(C)(C)C)n1	STEP inh 37 | STEP inh conf inactive
COc1cc(NC(=S)N2CCN(C)CC2)c(OC)cc1Cl	STEP inh 42 | STEP inh conf 28
CCN1CCN(C(=S)c2ccc(O)cc2)CC1	STEP inh 88 | STEP inh conf 49
COc1cc2c(cc1NC(=O)c1cccc([N+](=O)[O-])c1)oc1ccccc12	LMPTP block 66, STEP inh 84 | STEP inh conf inactive
COCCCn1c(SCC(=O)NC2CCCC2)nnc1-c1cccs1	none
O=C(Nn1cnnc1)c1ccc(Br)s1	STEP inh 118 | STEP inh conf inactive
Cc1ccc(NC(=O)Cn2cncc2-c2ccc([N+](=O)[O-])cc2)cc1C	STEP inh 48 | STEP inh conf inactive
O=C(NC(=S)Nc1ccccc1N1CCCCC1)c1ccc(-c2cccc([N+](=O)[O-])c2)o1	none
CC(=NNC(=S)N1CC2CCC(CC2)C1)c1cccc(C)n1	STEP inh 59 | STEP inh conf active
O=C(/C=C/c1ccccc1Cl)N1CCN(c2ncccn2)CC1	STEP inh 68 | STEP inh conf inactive
COC(=O)C1=C(CS(=O)(=O)c2ccc(Cl)cc2)NC(=O)NC1c1ccc(O)cc1 (configuration not stated)	STEP inh 93 | STEP inh conf inactive
CC1(C)CC(=O)C=C(/C=C/c2ccccc2)C1	none
CCOC(=O)c1cnn(-c2ncnc3sc(C)c(C)c23)c1N	STEP inh 70 | STEP inh conf inactive
CC(C)C(NC(=O)c1ccc2c(c1)OCO2)C(=O)N/N=C\c1ccco1 (configuration not stated)	none
Cc1sc2nc3c(SC(C)C(=O)O)cc(C(=O)c4ccccc4O)cn3c(=O)c2c1C (configuration not stated)	none
Cc1nn(C2CCS(=O)(=O)C2)c(Cl)c1/C=C/C(=O)OCC(N)=O (configuration not stated)	none
NS(=O)(=O)c1ccc(NC(=S)NCCc2ccccc2)cc1	STEP inh 52 | STEP inh conf 38
Cc1ccc(-c2csc(N)n2)cc1	none
CC1(C)Cc2c(sc(N)c2C#N)C(C)(C)N1	STEP inh 44 | STEP inh conf inactive
Fc1ccc(-c2nc3ccc(Br)cn3c2Cc2ccsc2)cc1	none (no result: Scp-1 inhibitor)
COc1cc(C(=O)N/N=C/c2ccc(OC(=O)c3ccccc3)c(OC)c2)ccc1O	none
S=C1NC(C23CC4CC(CC(C4)C2)C3)=CC(c2ccc3c(c2)OCO3)N1 (configuration not stated)	STEP inh 62 | STEP inh conf 25
COc1ccc(CNC(=O)CSc2nc3ccc(C)cc3[nH]2)cc1OC	none
Cc1ccc2nc(Nc3ccc(F)cc3)c3nncn3c2c1	STEP inh 45 | STEP inh conf inactive
O=C(O)c1c(Cl)cccc1Nc1ccccc1	none
COC(=O)c1ccc(CNC(=O)CCNC(=O)c2ccco2)cc1	none
O=S(=O)(O)c1cc(O)c2cc(Nc3ccccc3)ccc2c1	LMPTP block 83, Scp-1 inhibitor 88, SUMO1-SIM PPI 77, STEP inh 72, DNMT1 inh 98 | STEP inh conf 100
CCn1c2ccccc2c2cc(N=C3SC(CC(=O)Nc4ccccc4OC)C(=O)N3C)ccc21 (configuration not stated)	none
Cc1cccc(NC(=O)CN2C(=O)N/C(=C/c3ccc(-c4cccc(C(=O)O)c4C)o3)C2=O)c1	none
